Activity calls are given as the source filed them. The calls are words filed in the database; no cut-off is given here.
What was measured:
DU-145 [1] = test: Induction of apoptosis in human DU145 cells assessed as reduction in Bcl2 expression at 0.08 to 0.32 uM after 24 hrs by Western blot analysis; type: functional, cell-based
Summary of the method: (§1)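 DU-145 cells (5 × 10^5/well) in 10% FCS Ham's F-12K overnight, treated in duplicate with compound or vehicle 24 h; lysed (Tris pH 8, EGTA, NaCl, NP-40, Triton X-100), protein by BCA. Blots blocked in 5% milk, probed for AKT, p-AKT Ser473, mTOR, p-mTOR Ser2448, Bax, Bcl-2, β-actin; ECL detection, densitometry relative to control; three separate experiments.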

DU-145 [2] = test: Induction of apoptosis in human DU145 cells assessed as increase in Bax to Bcl2 ratio at 0.08 to 0.32 uM after 24 hrs by Western blot analysis; type: functional, cell-based; summary of the method: as §1
[3] = biological target: Serine/threonine-protein kinase mTOR (Homo sapiens) (UniProt P42345); test: Effect on mTOR protein expression in human DU145 cells at 0.08 to 0.32 uM after 24 hrs by Western blot analysis; type: functional, cell-based; conditions: DU-145; summary of the method: as §1
[4] = Reduction in phosphorylated Akt protein expression in human DU145 cells at 0.08 to 0.32 uM after 24 hrs by Western blot analysis; type: functional, cell-based; conditions: DU-145; summary of the method: as §1
[5] = biological target: Serine/threonine-protein kinase mTOR (Homo sapiens) (UniProt P42345); test: Reduction in phosphorylated mTOR protein expression in human DU145 cells at 0.08 to 0.32 uM after 24 hrs by Western blot analysis; type: functional, cell-based; conditions: DU-145; summary of the method: as §1
[6] = Apparent permeability across basolateral to apical side in human Caco2 cells at 0.5 uM measured after 30 mins by LC-MS/MS analysis; type: ADME, cell-based; conditions: Caco-2
Summary of the method: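 Caco2 monolayers (passages 20−40) grown 21 days at 37 °C, 5% CO2; integrity checked by TEER. Test drug 0.5 μM applied in triplicate, apical pH 6.8, basolateral pH 7.4, 37 °C for 30 min, A→B and B→A. Donor and receiver sampled, concentration by LC−MS/MS; Papp calculated; efflux ratio = Papp B→A / Papp A→B.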

DU-145 [7] = test: Antiproliferative activity against human DU145 cells after 72 hrs by CCK8 assay; type: functional, cell-based; conditions: DU-145, 72 h
Summary of the method: (§2)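 CCK-8 assay: DU-145, H460, Bxpc-3, BEL-7404 and nontumor WPMY-1 cells seeded at 5 × 10^3 cells/well in 10% FCS DMEM overnight, then exposed in triplicate to 0.041−10 μM for 72 h. CCK-8 added for final 30 min, absorbance 450 nm; inhibition relative to medium-only controls after background subtraction; IC50 as concentration giving 50% inhibition.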

[8] = Antiproliferative activity against human H460 cells after 72 hrs by CCK8 assay; type: functional, cell-based; conditions: NCI-H460, 72 h; summary of the method: as §2
[9] = Antiproliferative activity against human BxPC3 cells after 72 hrs by CCK8 assay; type: functional, cell-based; conditions: BXPC-3, 72 h; summary of the method: as §2
[10] = Antiproliferative activity against human WPMY-1 cells after 72 hrs by CCK8 assay; type: functional, cell-based; conditions: WPMY-1, 72 h; summary of the method: as §2
Mus musculus [11] = test: Acute toxicity in ICR mouse assessed as mortality at 640 mg/kg, oral gavage after 4 to 14 days; type: organism-based; conditions: in vivo
Summary of the method: (§3)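 ICR mice of both sexes, 7 weeks old, held under SPF conditions. Each got one gavage dose (800, 640, 512, 409.6 or 327.8 mg/kg) or vehicle, n = 8 per group. Deaths were recorded at 1 h, 4 h, 3 d and 4–14 d. Behaviour, water and food intake, body weight and activity were followed to day 14. LD50 given with 95% confidence limits.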

Mus musculus [12] = test: Acute toxicity in ICR mouse assessed as mortality at 512 mg/kg, oral gavage after 1 hr; type: organism-based; conditions: in vivo; summary of the method: as §3
Mus musculus [13] = test: Acute toxicity in ICR mouse assessed as mortality at 409.6 mg/kg, oral gavage after 4 to 14 days; type: organism-based; conditions: in vivo; summary of the method: as §3
Mus musculus [14] = test: Acute toxicity in ICR mouse assessed as mortality at 327.8 mg/kg, oral gavage after 4 hrs; type: organism-based; conditions: in vivo; summary of the method: as §3
Mus musculus [15] = test: Acute toxicity in ICR mouse assessed as total mortality at 800 mg/kg, oral gavage up to 14 days; type: organism-based; conditions: in vivo, 336 h; summary of the method: as §3
Mus musculus [16] = test: Acute toxicity in ICR mouse assessed as total mortality at […] mg/kg, oral gavage up to 14 days; type: organism-based; conditions: in vivo, 336 h; summary of the method: as §3
[17] = Acute toxicity oral gavage treated in ICR mouse assessed as mortality measured up to 14 days; type: organism-based; conditions: in vivo; summary of the method: as §3
DU-145 [18] = test: Anticancer activity against human DU145 cells xenografted in BALB/c mouse assessed as decrease in tumor growth at 8.5 mg/kg, oral gavage for 21 days relative to vehicle treated control; type: functional; conditions: DU-145, po, 504 h
Summary of the method: (§4)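 Male BALB/c nude mice (6−8 weeks, 18−22 g) implanted subcutaneously on right axillary flank with 2 × 10^6 DU-145 cells in 0.1 mL saline. At 100 ± 30 mm3 tumors, randomized (n = 5/group) to daily gavage for 21 days; vehicle DMSO/Cremphor EL/PBS 1:1:8. Tumor volume every 3 days; tumors excised and weighed at end; TGI from mean tumor weights vs vehicle; body weight tracked.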

Mus musculus [19] = test: Toxicity in human DU145 cells xenografted in BALB/c mouse assessed as change in body weight at 8.5 mg/kg, oral gavage for 21 days relative to vehicle treated control; type: organism-based, DU-145; conditions: in vivo, 504 h; summary of the method: as §4
Mus musculus [20] = test: Toxicity in human DU145 cells xenografted in BALB/c mouse assessed as change in body weight at 17 mg/kg, oral gavage for 21 days relative to vehicle treated control; type: organism-based, DU-145; conditions: in vivo, 504 h; summary of the method: as §4
DU-145 [21] = test: Induction of cell cycle arrest in human DU145 cells assessed as cells accumulation at G0/G1 phase at 0.08 uM after 24 hrs by propidium iodide staining-based flow cytometry (reference value: 54%); type: functional
DU-145 [22] = test: Induction of cell cycle arrest in human DU145 cells assessed as cells accumulation at G2/M phase at 0.08 uM after 24 hrs by propidium iodide staining-based flow cytometry (reference value: 22%); type: functional
Cytochrome P450 1A2 = biological target: T1, Cytochrome P450 1A2 (Homo sapiens, UniProt P05177); test: Inhibition of CYP1A2 in human liver microsomes after 1 hr by LC-MS/MS analysis
T1 sequence (P05177 whole entry): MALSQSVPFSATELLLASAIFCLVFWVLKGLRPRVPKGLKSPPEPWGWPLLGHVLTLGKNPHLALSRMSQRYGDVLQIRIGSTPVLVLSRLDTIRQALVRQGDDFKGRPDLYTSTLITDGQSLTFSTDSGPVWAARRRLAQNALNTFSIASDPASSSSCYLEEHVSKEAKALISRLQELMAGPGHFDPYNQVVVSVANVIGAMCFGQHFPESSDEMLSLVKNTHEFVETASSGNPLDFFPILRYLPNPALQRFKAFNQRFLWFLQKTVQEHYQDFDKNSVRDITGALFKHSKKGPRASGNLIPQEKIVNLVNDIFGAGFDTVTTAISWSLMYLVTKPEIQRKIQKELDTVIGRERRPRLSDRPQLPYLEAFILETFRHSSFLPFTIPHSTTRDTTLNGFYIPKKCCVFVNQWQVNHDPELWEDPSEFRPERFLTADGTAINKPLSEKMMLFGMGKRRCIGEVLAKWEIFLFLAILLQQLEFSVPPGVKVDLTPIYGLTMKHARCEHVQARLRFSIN

SMILES: CC1(C)CC[C@]23CC[C@@]4(C)[C@]5(C)CC[C@H]6C(C)(C)C(=O)C(C#N)=C[C@]6(C)C5=CC(=O)[C@@]4([C@@H]2C1)N(C1CCCCC1)C3=O
- inhibition (DU-145 [1]): Active
- Activity (DU-145 [2]): Active
- Activity [3]: inactive
- inhibition [4]: Active
- inhibition [5]: Active
- Papp B→A at 0.5 h, 0.5 µM [6]: 0.059 ×10⁻⁶ cm/s
- IC50 (DU-145 [7]): 390 nM
- IC50 [8]: 380 nM
- IC50 [9]: 330 nM
- IC50 [10]: 6.09 µM
- Activity (Mus musculus [11]): Non-toxic
- Activity (Mus musculus [12]): Non-toxic
- Activity (Mus musculus [13]): Non-toxic
- Activity (Mus musculus [14]): Non-toxic
- Activity (Mus musculus [15]): Toxic
- Activity (Mus musculus [16]): Toxic
- LD50 at 336 h [17]: 541 mg/kg
- inhibition in vivo at 8.5 mg/kg (DU-145 [18]): 30%
- Activity (Mus musculus [19]): Non-toxic
- Activity (Mus musculus [20]): Non-toxic
- Activity (DU-145 [21]): 56%
- Activity (DU-145 [22]): 19%
- IC50 (Cytochrome P450 1A2): > 100 µM

Reference: ChEMBL document CHEMBL3580660, “Synthesis and Biological Evaluation of Novel Olean-28,13β-lactams as Potential Antiprostate Cancer Agents” (J Med Chem, 2015)
